Results published in ChEMBL document CHEMBL1135918, “Gold(III) complexes with bipyridyl ligands: solution chemistry, cytotoxicity, and DNA binding properties” (J Med Chem, 2002).
Blank lines part the entries; values can stand above or below the compound they belong to.

Experiments:
Type in all cases: functional, cell-based
CCRF-CEM [1] = assay: Inhibitory effect of Gold(III) complex, [Au(bipy)-(OH)2]-[PF6] on growth of cisplatin-resistant CCRF-CEM/R human tumor cell lines
Procedure, shortened: (§1)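 Human T-lymphoblastoid leukemia CCRF-CEM/S cells, and CCRF-CEM/R cells selected by continuous exposure to rising cisplatin and kept in 10 µM cisplatin. Exponentially growing cells in RPMI1640 with 10% FCS and antibiotics at 37 °C, 5% CO2. Water-dissolved drugs applied for 72 h, growth read by Coulter counter cell counting. IC50 is 50% growth inhibition versus control.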

A2780 [2] = assay: Inhibitory effect of Gold(III) complex, [Au(bipy)-(OH)2]-[PF6] on growth of cisplatin-resistant A2780/R human tumor cell lines
Procedure, shortened: (§2)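 Human ovarian carcinoma cells (A2780/S; A2780/R derived from it by repeated 1 h weekly exposure to 50 µM; SKOV3) grown exponentially in RPMI1640 with 10% FCS and antibiotics at 37 °C, 5% CO2. Drugs dissolved in sterile bidistilled water, 72 h exposure, growth measured by sulforhodamine B assay. IC50 is the concentration inhibiting growth by 50% versus control.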

A2780 [3] = assay: Inhibitory effect of Gold(III) complex, [Au(bipy)-(OH)2]-[PF6] on growth of cisplatin-sensitive A2780/S human tumor cell lines; procedure, shortened: as §2
CCRF-CEM [4] = assay: Inhibitory effect of Gold(III) complex, [Au(bipy)-(OH)2]-[PF6] on growth of cisplatin-sensitive CCRF-CEM/S human tumor cell lines; procedure, shortened: as §1
SK-OV-3 [5] = assay: Inhibitory effect of Gold(III) complex, [Au(bipy)-(OH)2]-[PF6] on growth of cisplatin-resistant SKOV3 human tumor cell lines; procedure, shortened: as §2
SK-OV-3 [6] = assay: Inhibitory effect of Gold(III) complex, [Au(bipy-H)(OH)]-[PF6] on growth of cisplatin-resistant SKOV3 human tumor cell lines; procedure, shortened: as §2
A2780 [7] = assay: Inhibitory effect of Gold(III) complex, [Au(bipy-H)(OH)]-[PF6] on growth of cisplatin-resistant A2780/R human tumor cell lines; procedure, shortened: as §2
A2780 [8] = assay: Inhibitory effect of Gold(III) complex, [Au(bipy-H)(OH)]-[PF6] on growth of cisplatin-sensitive A2780/S human tumor cell lines; procedure, shortened: as §2
CCRF-CEM [9] = assay: Inhibitory effect of Gold(III) complex, [Au(bipy-H)(OH)]-[PF6] on growth of cisplatin-sensitive CCRF-CEM/S human tumor cell lines; procedure, shortened: as §1
CCRF-CEM [10] = assay: Inhibitory effect of Gold(III) complex, [Au(bipy-H)(OH)]-[PF6] on growth of cisplatin-resistant CCRF-CEM/R human tumor cell lines; procedure, shortened: as §1
A2780 [11] = assay: Inhibitory effect of Gold(III) complex, 2,2' bipy on growth of cisplatin-resistant A2780/R human tumor cell lines; procedure, shortened: as §2
CCRF-CEM [12] = assay: Inhibitory effect of Gold(III) complex, 2,2' bipy on growth of cisplatin-resistant CCRF-CEM/R human tumor cell lines; procedure, shortened: as §1
CCRF-CEM [13] = assay: Inhibitory effect of Gold(III) complex, 2,2' bipy on growth of cisplatin-sensitive CCRF-CEM/S human tumor cell lines; procedure, shortened: as §1
A2780 [14] = assay: Inhibitory effect of Gold(III) complex, 2,2' bipy on growth of cisplatin-sensitive A2780/S human tumor cell lines; procedure, shortened: as §2
SK-OV-3 [15] = assay: Inhibitory effect of Gold(III) complex, 2,2' bipy on growth of cisplatin-resistant SKOV3 human tumor cell lines; procedure, shortened: as §2
A2780 [16] = assay: Inhibitory effect of Gold(III) complex, CDDP on growth of cisplatin-resistant A2780/R human tumor cell lines; procedure, shortened: as §2
SK-OV-3 [17] = assay: Inhibitory effect of Gold(III) complex, CDDP on growth of cisplatin-resistant SKOV3 human tumor cell lines; procedure, shortened: as §2
CCRF-CEM [18] = assay: Inhibitory effect of Gold(III) complex, CDDP on growth of cisplatin-sensitive CCRF-CEM/S human tumor cell lines; procedure, shortened: as §1
A2780 [19] = assay: Inhibitory effect of Gold(III) complex, CDDP on growth of cisplatin-sensitive A2780/S human tumor cell lines; procedure, shortened: as §2
CCRF-CEM [20] = assay: Inhibitory effect of Gold(III) complex, CDDP on growth of cisplatin-resistant CCRF-CEM/R human tumor cell lines; procedure, shortened: as §1

- IC50 (CCRF-CEM [1]): 58.6 µM
- IC50 (A2780 [2]): 24.1 µM
- IC50 (A2780 [3]): 8.8 µM
- IC50 (CCRF-CEM [4]): 52.9 µM
- IC50 (SK-OV-3 [5]): 34.4 µM
Compound: pyrido[1',2':3,4]imidazo[1,5-a]pyridinediium-6,6-diol(gold(III)complex) with Phosphorous hexa fluoride

- IC50 (SK-OV-3 [6]): 13.3 µM
- IC50 (A2780 [7]): 8.2 µM
- IC50 (A2780 [8]): 3.3 µM
- IC50 (CCRF-CEM [9]): 11.9 µM
- IC50 (CCRF-CEM [10]): 51.2 µM
Compound: 8,8-dimethyl-8,12b-dihydro-7b,12c-diazoniabenzo[a]aceanthrylen-12b-ol(gold(III)complex) with Phosphorous hexa fluoride

- IC50 (A2780 [11]): 44.8 µM
- IC50 (CCRF-CEM [12]): 61.7 µM
- IC50 (CCRF-CEM [13]): 51.9 µM
- IC50 (A2780 [14]): > 20 µM
- IC50 (SK-OV-3 [15]): 41.3 µM
Compound: c1ccc(-c2ccccn2)nc1 [DIPYRIDYL]

- IC50 (A2780 [16]): 15.3 µM
- IC50 (SK-OV-3 [17]): 21.6 µM
- IC50 (CCRF-CEM [18]): 1000 nM
- IC50 (A2780 [19]): 1300 nM
- IC50 (CCRF-CEM [20]): 14.1 µM
Compound: CISPLATIN
